VIM-2 inhibitor: inhibitors of Pseudomonas aeruginosa VIM-2 metallo-beta-lactamase | purified VIM-2, nitrocefin hydrolysis, epi-absorbance fluorescence | inhibition, % at 5.6 µM | actives 0.89% (n = 290,000) | AID 1527;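 active = inhibition above the mean of all tested compounds plus 3 SD, cutoff set per screening run, cut at about 7.5% in these data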;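 note: red hydrolysis product quenches plate fluorescence so inhibitors raise well fluorescence; 0% = enzyme with DMSO and 100% = DMSO without enzyme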
Mot1-301 SUMO: SUMOylation pathway inhibition by Mot1-301 growth rescue. S. cerevisiae Mot1-301 growth rescue, ATP luminescence, 38.5C; percent above DMSO median, 100 means doubled. growth rescue, % at 18.8 µM. actives 1% (n = 320,000). AID 2716;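 active = every valid replicate shows activation above 250% relative to neutral control wells; inactive = the rest, any valid replicate at or below 250%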;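 note: OY570 slx delta 5 strain wells were the positive control but not used for scaling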
PolyA inh: blocks polyadenylation in yeast reporter cells; S. cerevisiae SKY197-pL101 polyadenylation reporter, beta-gal luminescence; efflux-impaired pdr1/pdr3 knockout yeast; score 100 = 6 SD above DMSO; activity score, % at 12 µM; actives 0.02% (n = 300,000); AID 1875;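 active = lowest replicate activity score at least 50, where 100 means six control SD above control mean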;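 note: yeast exposed to compound for 9 h at 30 °C; higher score means more reporter readthrough which indicates perturbed polyadenylation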
IMP-1 inh-1: blocks Pseudomonas aeruginosa IMP-1 metallo-beta-lactamase | purified IMP-1, nitrocefin hydrolysis, epi-absorbance fluorescence | inhibition, % at 5.6 µM | actives 0.45% (n = 290,000) | AID 1556;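 active = inhibition above the mean plus 3 SD of all compounds in the same screening run, cut at about 4.5% in these data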;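 note: 0% = IMP-1 with DMSO and 100% = DMSO wells lacking enzyme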
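Material – recombinant IMP-1 enzyme, purified · Amount – IMP-1 0.2 nM before substrate addition · Medium – HEPES buffer pH 7.1 with ZnSO4 and Brij 35 · Timing – 25 °C, 15 min preincubation, 25 min reaction · Measured by – plate fluorescence quenching by hydrolysis product, ex 480/em 530 nm · Read-out – percent enzyme inhibition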
NALP1 yeast inh: inhibitors of NALP1 inflammasome in yeast | actives 0.61% (n = 280,000) | inhibition, % at 10 µM | S. cerevisiae NALP1/ASC/caspase-1 growth, X-gal OD620, 72 h; in the data active = inhibition mostly above about 24%, no sharp cut-off; inactive = mostly below about 32%
NLRP3 yeast inh: blocks the NALP3 inflammasome reconstituted in yeast. Yeast reconstituted NLRP3/ASC/caspase-1, beta-gal luminescence, 24 h. inhibition, % at 10 µM. actives 0.39% (n = 330,000);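 active = inhibition of 50% or more; inactive = inhibition below 50%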;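 note: plate controls were induced DMSO wells for no effect and uninduced yeast grown without galactose for full effect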
IMP-1 inh-2: blocks IMP-1 metallo-beta-lactamase in VIM-2 selectivity screen; shares compounds with VIM-2 inhibitor; inhibition, % at 5.6 µM; purified IMP-1, nitrocefin hydrolysis, epi-absorbance fluorescence; 1,300 tested, under 10 active; AID 1856; call rule not given here;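 note: 0% = enzyme with vehicle and 100% = vehicle without enzyme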
VIM-2 FRET inh: inhibits VIM-2 in FRET assay to exclude epi-absorbance artifacts | inhibition, % at 5.6 µM | shares compounds with VIM-2 inhibitor | AID 1857 | purified VIM-2, CCF2 FRET substrate hydrolysis | actives 23% (n = 1,300);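 active = inhibition above the mean of all tested compounds plus 3 SD, cut at about 19% in these data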;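 note: 0% = VIM-2 plus DMSO and 100% = no enzyme wells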
TEM-1 counter: TEM-1 inhibition, counter-screen for VIM-2 inhibitors | shares compounds with VIM-2 inhibitor | Purified TEM-1, nitrocefin hydrolysis, epi-absorbance fluorescence | inhibition, % at 5.6 µM | actives 3% (n = 1,300) | AID 1866;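 active = inhibition above that campaign's mean inhibition plus 3 SD, cut at about 0.46% in these data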;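 note: 0% = TEM-1 with DMSO and 100% = TEM-1 with 100 µM potassium clavulanate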
Target sequence (P62593 whole entry, looked up): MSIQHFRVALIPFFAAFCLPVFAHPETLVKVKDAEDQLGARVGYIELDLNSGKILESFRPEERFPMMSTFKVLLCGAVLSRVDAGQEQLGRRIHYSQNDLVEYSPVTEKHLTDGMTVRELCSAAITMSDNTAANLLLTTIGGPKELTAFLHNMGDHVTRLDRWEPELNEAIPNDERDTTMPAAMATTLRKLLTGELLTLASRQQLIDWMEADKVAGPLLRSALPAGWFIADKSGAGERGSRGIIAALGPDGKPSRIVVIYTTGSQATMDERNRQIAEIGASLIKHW
VIM-2 inh conf: confirmation of P. aeruginosa VIM-2 metallo-beta-lactamase inhibitors | inhibition, % at 5.6 µM | AID 2187 | shares compounds with VIM-2 inhibitor | actives 96% (n = 1,300) | purified VIM-2, nitrocefin hydrolysis, epi-absorbance;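 active = inhibition of the VIM-2 beta-lactamase enzyme above about 11% from the earlier first-round screen, limit read from the data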;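 note: 0% = VIM-2 with DMSO and 100% = buffer wells without enzyme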
An asterisk follows results filed as active; i = inactive; / = no result shown. Sampled rows, rich in hits. Any-hit rate of the full collection: about 2.9%.

SMILES | VIM-2 inhibitor | Mot1-301 SUMO | PolyA inh | IMP-1 inh-1 | NALP1 yeast inh | NLRP3 yeast inh | IMP-1 inh-2 | VIM-2 FRET inh | TEM-1 counter | VIM-2 inh conf
Nc1nn2c(C(F)(F)F)cc(=O)[nH]c2c1N=Nc1cccc(F)c1 | -4 | 9 | 1 | -5 | -9 | 26 | / | / | / | /
O=C(COc1cc2oc(=O)c3c(c2cc1Cl)CCC3)NCc1ccncc1 | 28* | 13 | 1 | -3 | 16 | 8 | -3 | -4 | -3 | 35*
CC(/C=N/n1c(-c2ccco2)n[nH]c1=S)=C\c1ccccc1 | 13* | 11 | -2 | -3 | 28 | 6 | -3 | 40* | -7 | 23*
CCCOc1ccc(C2C(C(=O)/C=C/c3ccco3)=C(O)C(=O)N2CCN2CCOCC2)cc1OC (stereo unspecified) | -2 | / | -9 | -2 | 2 | 7 | / | / | / | /
COc1ccc(CN(C(=O)c2cc(=O)c3cc(C)cc(C)c3o2)C2CCS(=O)(=O)C2)cc1 (stereo unspecified) | 4 | 8 | 18 | -2 | 12 | 16 | / | / | / | /
Cc1ccc(CNC(=O)c2cc3c(=O)n(C)c4ccccc4c3n2C)o1 | 6 | -4 | -7 | -2 | 3 | 8 | / | / | / | /
O=[N+]([O-])c1cccc(C(=NCc2ccccc2)NO)c1 | -1 | 9 | 6 | -4 | 12 | 15 | / | / | / | /
O=C(COc1ccc2c3c(c(=O)oc2c1)CCCC3)NCCCn1ccnc1 | 30* | -6 | 4 | -1 | 0 | -4 | -1 | -5 | 1.4* | 41*
Cc1ccc(N2C(=O)SC(N(CC(=O)O)c3cccc(C)c3)C2=O)cc1 (stereo unspecified) | 1 | 0 | 10 | -2 | -45 | 12 | / | / | / | /
CC(C)Sc1nc(SCC(=O)O)c2c3c(sc2n1)COC(C)(C)C3 | 24* | 69 | 11 | 0 | 16 | 21 | -4 | 23* | -5 | 8.8*
Cn1nnnc1SCC(=O)Nc1nc2c(F)c(F)c(F)cc2s1 | / | -7 | / | / | / | 28 | / | / | / | /
O=C(NC(=S)Nc1ccccc1N1CCCC1)c1ccco1 | 12* | -6 | -5 | -2 | 2 | -49 | -3 | 36* | -7 | 19*
CC(=O)NCc1ccc(C(=O)CN2C(=O)NC3(CCCCC3C)C2=O)s1 (stereo unspecified) | / | / | / | / | / | 28 | / | / | / | /
COc1cccc(C(=O)NNS(=O)(=O)c2ccc(C)cc2)c1 | -1 | 17 | -9 | -1 | 0 | -4 | / | / | / | /
CCCCn1c2ccccc2c2nnc(SCCN3CCCCC3)nc21 | 13* | / | 12 | -3 | 8 | -4 | -3 | -6 | -7 | 19*
CCN1C(=O)CC(NCc2ccc3c(c2)OCO3)C1=O (stereo unspecified) | 0 | -7 | -1 | -2 | 13 | 7 | / | / | / | /
COc1ccc(S(=O)(=O)n2nc(OC(=O)c3cccs3)cc2NC(=O)c2cccs2)cc1 | 74* | 28 | -11 | -1 | 0 | 18 | -3 | 37* | 5.7* | 16*
O=C(NCc1ccc2[nH]c3c(c2c1)CCCC3)c1ccc(S(=O)(=O)N2CCOCC2)cc1 | 14* | -12 | -12 | 2 | 38 | 4 | 0 | 28* | -3 | 23*
Cc1ccc(N(CC(=O)NC2CCCCC2)C(=O)CCCC(=O)Nc2ccccn2)cc1 | -1 | 5 | 10 | -4 | -5 | 17 | / | / | / | /
Cc1cc(C)nc(NC(=S)Nc2ccccc2)n1 | -5 | 49 | -9 | -1 | 6 | 11 | / | / | / | /
COCCCNc1nc(N)c([N+](=O)[O-])c(Nc2cc(OC)ccc2OC)n1 | -1 | -5 | -9 | -3 | -4 | 13 | / | / | / | /
COc1ccc(CNC(=O)c2cc3c(=O)[nH]c4ccccc4c3n2C)cc1 | -3 | 11 | -7 | -3 | 9 | 16 | / | / | / | /
COc1ccc(C(=O)NC(=O)CSc2n[nH]c(N)n2)cc1 | / | 16 | / | / | / | 7 | / | / | / | /
CC1CN(Cc2c(O)ccc3c2oc(=O)c2ccccc23)CC(C)O1 (stereo unspecified) | 14* | -30 | -5 | -2 | / | 3 | -2 | -16 | -7 | 29*
CCc1nnc2c(N(C)C)nc3ccccc3n12 | 16* | -1 | / | 0 | 13 | 31 | -3 | -2 | -6 | 31*
SMILES | VIM-2 inhibitor | Mot1-301 SUMO | PolyA inh | IMP-1 inh-1 | NALP1 yeast inh | NLRP3 yeast inh | IMP-1 inh-2 | VIM-2 FRET inh | TEM-1 counter | VIM-2 inh conf
O=C(OCC(=O)c1ccc[nH]1)c1ccccc1 | 1 | 114 | -17 | 0 | 23 | 10 | / | / | / | /
CN(CCCNC(=O)c1cc2c(Cl)nc3ccccc3c2s1)Cc1ccccc1 | 22* | 12 | 2 | 1 | 20 | 29 | -2 | 2 | -7 | 31*
CCN(CC)C(=O)CSc1n[nH]c(=O)n1CCc1ccccc1 | 0 | 34 | 0 | -2 | 3 | 9 | / | / | / | /
Cc1c(C)c2c(OCC(=O)Nc3cccnc3)cc3c(c2oc1=O)CCC(C)(C)O3 | 42* | 7 | -18 | -3 | 17 | 13 | -3 | 0 | -5 | 52*
CC(=O)Nc1ccc(Oc2nc(C(F)(F)F)nc3ccccc23)cc1 | 21* | 11 | 2 | -2 | 5 | 14 | -3 | 0 | -5 | 30*
COc1ccc(-c2c[n+]3c4n2CCCCC4=C(c2ccc(Br)cc2)C3)cc1 | 14* | 8 | -5 | -4 | 27 | / | -1 | -5 | 2.5* | 13*
Cc1ccc(-c2c(C(=O)O)c(C(=O)O)c3n2CSC3)cc1 | 34* | -5 | -15 | 3 | 6 | 5 | 2 | 52* | -6 | 37*
Cc1ccc(/C(O)=C2/C(=O)C(=O)N(Cc3cccnc3)C2c2ccccn2)cc1 (stereo unspecified) | 3 | 164 | -6 | -3 | 14 | 2 | / | / | / | /
Oc1ccc(C(=S)N2CCCCC2)cc1 | -3 | 28 | -10 | 1 | 22 | 7 | / | / | / | /
CCOC(=O)N1CCN(C(=O)c2cc3c(=O)n4cccc(C)c4nc3s2)CC1 | 16* | 0 | 13 | -2 | -14 | -1 | -3 | -1 | -5 | 24*
CN1CCN(c2ccc(NC(=O)c3ccc(Br)o3)cc2)CC1 | 14* | -10 | 8 | -2 | 16 | 5 | -3 | 3 | -6 | 31*
O=C(COc1ccc(Br)cc1)NCc1ccccn1 | -2 | 12 | 12 | -4 | 6 | 24 | / | / | / | /

Screens: PubChem, several laboratories
